Experimental data gathered from unrelated publications.
SLC22A1: Solute carrier family 22 member 1 (SLC22A1, Homo sapiens, UniProt O15245)

Structure (SMILES) | tested on | test | test system | conditions | quantity | value
CCCCOC(=O)N1CCN(C(=O)[C@H](CP(=O)(O)O)NC(=O)c2cc(N3CC[C@H](OC)C3)nc(-c3ccccc3)n2)CC1 |  |  | human, plasma | subcutaneous, 8 mg, 24 h, single dose | concentration | 0.4 ng/mL
COc1cc(OC)c2c(=O)cc(-c3ccc(Br)cc3)oc2c1-c1c(OC)cc(OC)c2c(=O)cc(-c3ccc(Br)cc3)oc12 | HS27 | cell growth or viability, MTT |  | 24 h | CC50 | > 200 µM
C=CCn1c(=O)c2cnc(Nc3ccc(N4CCN(C)CC4)cc3)nc2n1-c1cccc(C(C)(C)O)n1 |  |  | human, plasma | oral, 175 mg, 8 h, single dose | concentration | 213 nM
CN(C(=O)n1cnc(-c2ccc[n+]([O-])c2)c1)C1CCCCC1 | SLC22A1 | transporter uptake, inhibitor | CHO | 1 µg/mL | inhibition | 13%
CC(=O)OC[C@@]1(C)[C@H]2CC[C@@H]3CN(CC(C)C)[C@@H](C4=CCOC4=O)C[C@H]3[C@]2(C)CC[C@H]1OC(C)=O | MRC5 | cell growth or viability, ATP luminescence |  | 25 µM, 72 h | cell death | 20.7%
COc1cc(OC)c2c(=O)cc(-c3ccc(N(C)C)cc3)oc2c1 | HS27 | cell growth or viability, MTT |  | 24 h | CC50 | > 200 µM
C[C@@]12COCO[C@@H]1CC[C@]1(C)[C@@H]2CC[C@@H]2CN(Cc3ccccc3)[C@@H](C3=CCOC3=O)C[C@H]21 | MRC5 | cell growth or viability, ATP luminescence |  | 25 µM, 72 h | cell death | -1.2%
O=C(O)CSc1nnc(Br)n1-c1ccc(C2CC2)c2ccccc12 | SLC22A1 | transporter uptake, inhibitor | MDCK-II | 30 µM, 5 min | inhibition | 58%
COc1ccc(CN2C[C@H]3CC[C@@H]4[C@](C)(COC(C)=O)[C@H](OC(C)=O)CC[C@@]4(C)[C@@H]3C[C@@H]2C2=CCOC2=O)cc1 | MRC5 | cell growth or viability, ATP luminescence |  | 25 µM, 72 h | cell death | 56.4%
COc1cc(OC)c2c(=O)cc(-c3ccccc3Br)oc2c1 | HS27 | cell growth or viability, MTT |  | 24 h | CC50 | > 200 µM
CC(C)CCN1C[C@H]2CC[C@@H]3[C@]4(C)COC(C)(C)O[C@@H]4CC[C@@]3(C)[C@@H]2C[C@@H]1C1=CCOC1=O | MRC5 | cell growth or viability, ATP luminescence |  | 25 µM, 72 h | cell death | 11.7%
CN(CCC(=O)O)C(=O)c1ccc2c(c1)CC[C@@H]1[C@@H]2CC[C@]2(C)C(c3cncc(F)c3)=CC[C@@H]12 | UDP-glucuronosyltransferase 2B4 (UGT2B4, Homo sapiens, UniProt P06133) | enzyme activity, inhibitor |  |  | IC50 | > 30 µM
